The source of these data is ChEMBL document CHEMBL1133640, “Structure-activity studies including a Psi(CH(2)-NH) scan of peptide YY (PYY) active site, PYY(22-36), for interaction with rat intestinal PYY receptors: development of analogues with potent in vivo activity in the intestine” (J Med Chem, 2000).

Where a SMILES comes first, the peptide text is derived from it. [ ]: non-standard residue; d: D form. Bip = N[C@@H](Cc1ccc(-c2ccccc2)cc1)C(=O)O

In assay [1] the target is T1, Neuropeptide Y receptor type 2 (Homo sapiens, UniProt P49146).
T1 sequence (P49146 whole entry): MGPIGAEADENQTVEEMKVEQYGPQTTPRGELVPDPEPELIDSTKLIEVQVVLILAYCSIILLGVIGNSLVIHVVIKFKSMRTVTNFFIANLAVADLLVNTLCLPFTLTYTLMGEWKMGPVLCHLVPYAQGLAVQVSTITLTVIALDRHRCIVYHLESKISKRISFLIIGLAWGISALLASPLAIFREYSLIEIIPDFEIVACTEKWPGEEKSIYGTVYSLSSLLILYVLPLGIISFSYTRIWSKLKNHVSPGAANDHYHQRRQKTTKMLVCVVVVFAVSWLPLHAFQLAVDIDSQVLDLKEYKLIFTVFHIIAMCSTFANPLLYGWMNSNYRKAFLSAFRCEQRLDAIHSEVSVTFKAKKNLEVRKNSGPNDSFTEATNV
The experiment in a line: Affinity against Neuropeptide Y receptor Y2 in SK-N-BE2 cell line.

In assay [2] the target is Neuropeptide Y receptor type 2 (Rattus norvegicus, UniProt Q9ERC0). The assay can be described thus: Tested for the affinity for intestinal PYY from rat jejunum by using short circuit current (SCC) method.
Neuropeptide Y receptor type 2 (Rattus norvegicus, UniProt Q9ERC0), sequence (Q9ERC0 whole entry): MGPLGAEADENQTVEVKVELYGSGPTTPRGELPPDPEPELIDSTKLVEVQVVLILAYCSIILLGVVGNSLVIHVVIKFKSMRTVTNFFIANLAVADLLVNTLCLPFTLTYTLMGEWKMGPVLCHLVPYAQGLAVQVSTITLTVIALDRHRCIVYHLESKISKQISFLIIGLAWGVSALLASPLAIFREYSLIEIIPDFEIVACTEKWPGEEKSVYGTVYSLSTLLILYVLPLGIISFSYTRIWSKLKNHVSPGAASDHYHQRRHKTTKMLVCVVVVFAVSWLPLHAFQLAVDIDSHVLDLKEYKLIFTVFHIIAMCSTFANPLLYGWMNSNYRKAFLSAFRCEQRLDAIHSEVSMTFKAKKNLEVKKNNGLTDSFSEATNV
Assay [3] has as its target Neuropeptide Y receptor type 1 (Homo sapiens, UniProt P25929). The experiment in a line: Affinity against Neuropeptide Y receptor Y1 in SK-N-MC cell line. It is filed as cell-based.
The next assay relates to Rattus norvegicus. The assay can be described thus: Tested for in vivo antisecretory potency for inhibiting VIP-induced (30 micro g/kg/h) secretion in isolated jejunum in anesthetized rats.(95% CL). Type of assay: functional. To be noted: read-out: ID50 (the source's name). The essentials:
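Rats anesthetized, saphenous vein cannulated. Isolated jejunal loop instilled with 2000 μL fluid. At the end the loop is excised, measured and weighed before and after emptying. Net water flux (μL/cm/30 min) = (F-E)2000/L; negative means absorption. 6-8 animals per dose.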

For assay [4], the species on record is Canis familiaris. The assay can be described thus: Peak proabsorptive effects of intralbuminal Infusion on absorption of water in the colon of awake dogs bearing ileal and/or Colonic Thiry-Vella Fistulasa. Particulars: Canis lupus familiaris. Type of assay: functional, organism-based.
The species entered for assay [5] is Canis familiaris. The assay can be described thus: Peak proabsorptive effects of intralbuminal Infusion on absorption of Cl- in the ileum of awake dogs bearing ileal and/or Colonic Thiry-Vella Fistulasa. Type of assay: functional, organism-based. To be noted: Canis lupus familiaris.
Assay [6] is filed under the species Canis familiaris. The experiment in a line: Peak proabsorptive effects of intralbuminal Infusion on absorption of Na+ in the ileum of awake dogs bearing ileal and/or Colonic Thiry-Vella Fistulasa. It is filed as functional, organism-based. To be noted: Canis lupus familiaris.
Assay [7] is filed under the species Canis familiaris. The experiment in a line: Peak proabsorptive effects of intralbuminal Infusion on absorption of water in the ileum of awake dogs bearing ileal and/or Colonic Thiry-Vella Fistulasa. To be noted: Canis lupus familiaris. It is filed as functional, organism-based.
For assay [8], the species on record is Canis familiaris. The assay can be described thus: Peak proabsorptive effects of intralbuminal Infusion on absorption of Na+ in the colon of awake dogs bearing ileal and/or Colonic Thiry-Vella Fistulasa. It is filed as functional, organism-based. Particulars: Canis lupus familiaris.
The species entered for assay [9] is Canis familiaris. The assay can be described thus: Peak proabsorptive effects of intralbuminal Infusion on absorption of Cl- in the colon of awake dogs bearing ileal and/or Colonic Thiry-Vella Fistulasa. Type of assay: functional, organism-based. To be noted: Canis lupus familiaris.

Neuropeptide Y receptor type 1, sequence (P25929 whole entry): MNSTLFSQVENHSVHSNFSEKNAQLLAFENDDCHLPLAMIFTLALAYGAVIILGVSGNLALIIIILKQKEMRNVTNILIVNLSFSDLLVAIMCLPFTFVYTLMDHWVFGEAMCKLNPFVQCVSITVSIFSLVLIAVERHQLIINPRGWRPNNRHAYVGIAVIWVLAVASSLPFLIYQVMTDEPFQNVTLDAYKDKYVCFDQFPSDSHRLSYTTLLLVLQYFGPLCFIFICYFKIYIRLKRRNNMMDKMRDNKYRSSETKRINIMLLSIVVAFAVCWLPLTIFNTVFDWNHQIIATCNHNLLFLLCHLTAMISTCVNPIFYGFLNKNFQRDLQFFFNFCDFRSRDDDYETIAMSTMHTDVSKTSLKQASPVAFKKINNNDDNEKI

Take `CC(=O)N[C@@H](C)C(=O)N[C@@H](CO)C(=O)N[C@@H](CC(C)C)C(=O)N[C@@H](CCCN=C(N)N)C(=O)N[C@@H](Cc1c[nH]cn1)C(=O)N[C@@H](Cc1ccc(-c2ccccc2)cc1)C(=O)N[C@@H](CC(C)C)C(=O)N[C@@H](CC(N)=O)C(=O)N[C@@H](CC(C)C)C(=O)N[C@H](C(=O)N[C@H](C(=O)N[C@@H](CCCN=C(N)N)C(=O)N[C@@H](CCC(N)=O)C(=O)N[C@@H](CCCN=C(N)N)C(=O)N[C@@H](Cc1ccc(O)cc1)C(N)=O)[C@@H](C)O)C(C)C` (Ac-ASLRH[Bip]LNLVTRQRY-NH2): the figures for the IC50 in assay [1], in [2] and in assay [3] were 14.2 nM, 2.42 nM and 279 nM, respectively.
Taken in the same sequence, the figures for “Ac-ASLRHWLNLVTRQRY-NH2 [listing 1 of 2 here]” were 2.09 nM, 3.2 nM and 77 nM.
For the compound “Ac-ASLRHWLNLVTRQRY-NH2 [listing 2 of 2 here]”, the ED50 with Rattus norvegicus came to 3.33e-05 µmol/kg. The figures for the Absorption in the assay listed under Canis familiaris [4] and in the assay filed under Canis familiaris [7] were 503 µL/min and 725 µL/min, respectively. Also, the Absorption (u equiv min-1) in the assay listed under Canis familiaris [5] was 101; in the assay listed under Canis familiaris [6] it was 120; in the assay filed under Canis familiaris [8], 78; in the assay listed under Canis familiaris [9], 77.
On to Ac-ASLRHYLWLVTRQRY-NH2, for which the half-maximal inhibitory concentration (IC50) in assay [1] is 158 nM; in assay [2], 100 nM; in assay [3] it was 762 nM.
For `CNC(=O)[C@H](Cc1ccc(O)cc1)NC(=O)[C@H](CCCNC(=N)N)NC(=O)[C@H](CCC(N)=O)NC(=O)[C@H](CCCNC(=N)N)NC(=O)[C@@H](NC(=O)[C@@H](NC(=O)[C@H](CC(C)C)NC(=O)[C@H](CC(N)=O)NC(=O)[C@H](CC(C)C)NC(=O)[C@H](Cc1c[nH]c2ccccc12)NC(=O)[C@H](Cc1cnc[nH]1)NC(=O)[C@H](CCCNC(=N)N)NC(=O)[C@H](CC(C)C)NC(=O)[C@H](CO)NC(=O)[C@H](C)NC(C)=O)C(C)C)[C@@H](C)O` (Ac-ASLRHWLNLVTRQRY-NHMe), in that order: over 100 nM, over 100 nM and over 1000 nM.
Taken in the same sequence, the figures for Ac-ASLRHYWNLVTRQRY-NH2 were 2.08 nM, 0.6 nM and 398 nM.
